Values after ≈ are worked out from the molar mass of the structure shown.
Key:
[1] = system: Mycobacterium tuberculosis; experiment: Antitubercular activity against Mycobacterium tuberculosis H37Rv by MABA assay; format: functional
Summary of the method: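 Actives re-tested at lower concentrations against H37Rv (ATCC 27294) in BACTEC 12B medium by Microplate Alamar Blue Assay. MIC taken as lowest concentration giving […] fluorescence reduction versus controls; rifampin reference.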

Staphylococcus aureus = experiment: Antibacterial activity against Staphylococcus aureus at 50 to 100 uM after 24 hrs by well diffusion method; format: functional
Summary of the method: (§1)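 Nutrient agar plates with 10 mm wells cut by cork borer; 24-h subcultured bacteria swabbed on. Compounds dissolved in chloroform, 50 to 100 μM added to wells, gentamycin as standard. Incubated 24 h at 24–28 °C; inhibition zone diameter measured and converted to percent inhibition.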

Escherichia coli = experiment: Antibacterial activity against Escherichia coli at 50 to 100 uM after 24 hrs by well diffusion method; format: functional; summary of the method: as §1
Pseudomonas aeruginosa = experiment: Antibacterial activity against Pseudomonas aeruginosa at 50 to 100 uM after 24 hrs by well diffusion method; format: functional; summary of the method: as §1
Salmonella typhi = experiment: Antibacterial activity against Salmonella typhi at 50 to 100 uM after 24 hrs by well diffusion method; format: functional, Salmonella enterica subsp. enterica serovar Typhi; set-up: unit not given here; summary of the method: as §1
[2] = Cytotoxicity against Vero-C1008 cells at 6.25 to 50 ug/mL by neutral red uptake assay; format: cell-based; conditions: chlorocebus sabaeus
Summary of the method: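 Vero-C-1008 cells exposed to 6.25 to 50 μg/mL compound; viability read by neutral red uptake.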

O=C(O)CCNc1nc(Cc2nnc(SCC(=O)NNC(=O)CCl)n2NC(=O)c2cccc([N+](=O)[O-])c2)cs1
MIC [1]: < 6.25 µg/mL
inhibition zone (Staphylococcus aureus): 24 mm
inhibition zone (Escherichia coli): 24 mm
inhibition zone (Pseudomonas aeruginosa): 26 mm
Inhibition (Salmonella typhi): 24
Activity [2]: Non-toxic

O=C(O)CCNc1nc(Cc2nnc(SCC(=O)NNC(=O)c3ccccc3)n2NC(=O)c2cccc([N+](=O)[O-])c2)cs1
MIC [1]: < 6.25 µg/mL
inhibition zone (Staphylococcus aureus): 12 mm
inhibition zone (Escherichia coli): 10 mm
inhibition zone (Pseudomonas aeruginosa): 10 mm
Inhibition (Salmonella typhi): 14
Activity [2]: Non-toxic

Nn1c(S)nnc1CSc1nnc(Cc2csc(NC(=O)c3ccccc3)n2)n1NC(=O)c1ccc(Cl)cc1
MIC [1]: < 6.25 µg/mL
inhibition zone (Staphylococcus aureus): 26 mm
inhibition zone (Escherichia coli): 20 mm
inhibition zone (Pseudomonas aeruginosa): 19 mm
Inhibition (Salmonella typhi): 19
Activity [2]: Non-toxic

NNC(=O)CSc1nnc(Cc2csc(NCCC(=O)O)n2)n1NC(=O)c1ccc(Cl)cc1
MIC [1]: < 6.25 µg/mL
inhibition zone (Staphylococcus aureus): 23 mm
inhibition zone (Escherichia coli): 18 mm
inhibition zone (Pseudomonas aeruginosa): 26 mm
Inhibition (Salmonella typhi): 22
Activity [2]: Non-toxic

GENTAMICIN
inhibition (Staphylococcus aureus): 34%
inhibition (Escherichia coli): 31%
inhibition (Pseudomonas aeruginosa): 35%
inhibition (Salmonella typhi; Salmonella enterica subsp. enterica serovar Typhi): 30%

COC(=O)CSc1nnc(Cc2csc(NC(C)=O)n2)n1NC(=O)c1cccc([N+](=O)[O-])c1
MIC [1]: < 6.25 µg/mL
inhibition zone (Staphylococcus aureus): 24 mm
inhibition zone (Escherichia coli): 20 mm
inhibition zone (Pseudomonas aeruginosa): 22 mm
Inhibition (Salmonella typhi): 18
Activity [2]: Non-toxic

Nn1c(S)nnc1CSc1nnc(Cc2csc(NC(=O)c3ccccc3)n2)n1NC(=O)c1cccc([N+](=O)[O-])c1
MIC [1]: < 6.25 µg/mL
inhibition zone (Staphylococcus aureus): 24 mm
inhibition zone (Escherichia coli): 20 mm
inhibition zone (Pseudomonas aeruginosa): 27 mm
Inhibition (Salmonella typhi): 19
Activity [2]: Non-toxic

CC(=O)Nc1nc(Cc2nnc(SCC(=O)NNC(=O)CCl)n2NC(=O)c2cccc([N+](=O)[O-])c2)cs1
MIC [1]: < 6.25 µg/mL
inhibition zone (Staphylococcus aureus): 12 mm
inhibition zone (Escherichia coli): 18 mm
inhibition zone (Pseudomonas aeruginosa): 18 mm
Inhibition (Salmonella typhi): 14
Activity [2]: Non-toxic

O=C(O)CCNc1nc(Cc2nnc(SCSc3nnc(Cc4csc(NCCC(=O)O)n4)n3NC(=O)c3ccc(Cl)cc3)n2NC(=O)c2ccc(Cl)cc2)cs1
MIC [1]: < 6.25 µg/mL
inhibition zone (Staphylococcus aureus): 21 mm
inhibition zone (Escherichia coli): 22 mm
inhibition zone (Pseudomonas aeruginosa): 29 mm
Inhibition (Salmonella typhi): 20
Activity [2]: Non-toxic

Nn1c(S)nnc1Cc1csc(NC(=O)CCl)n1
inhibition zone (Staphylococcus aureus): 18 mm
inhibition zone (Escherichia coli): 14 mm
inhibition zone (Pseudomonas aeruginosa): 17 mm
Inhibition (Salmonella typhi): 12
Activity [2]: Non-toxic

Nn1c(S)nnc1CSc1nnc(Cc2csc(NCCC(=O)O)n2)n1NC(=O)c1cccc([N+](=O)[O-])c1
MIC [1]: < 6.25 µg/mL
inhibition zone (Staphylococcus aureus): 26 mm
inhibition zone (Escherichia coli): 17 mm
inhibition zone (Pseudomonas aeruginosa): 28 mm
Inhibition (Salmonella typhi): 18
Activity [2]: Non-toxic

CC(=O)Nc1nc(Cc2nnc(SCC(=O)NNC(=O)c3ccccc3)n2NC(=O)c2ccc(Cl)cc2)cs1
MIC [1]: < 6.25 µg/mL
inhibition zone (Staphylococcus aureus): 28 mm
inhibition zone (Escherichia coli): 20 mm
inhibition zone (Pseudomonas aeruginosa): 22 mm
Inhibition (Salmonella typhi): 17
Activity [2]: Non-toxic

CC(=O)Nc1nc(Cc2nnc(SCC(=O)NNC(=O)c3ccccc3)n2NC(=O)c2cccc([N+](=O)[O-])c2)cs1
MIC [1]: < 6.25 µg/mL
inhibition zone (Staphylococcus aureus): 32 mm
inhibition zone (Escherichia coli): 30 mm
inhibition zone (Pseudomonas aeruginosa): 30 mm
Inhibition (Salmonella typhi): 27
Activity [2]: Non-toxic

COC(=O)CSc1nnc(Cc2csc(NC(=O)c3ccccc3)n2)n1NC(=O)c1cccc([N+](=O)[O-])c1
MIC [1]: < 6.25 µg/mL
inhibition zone (Staphylococcus aureus): 22 mm
inhibition zone (Escherichia coli): 24 mm
inhibition zone (Pseudomonas aeruginosa): 11 mm
Inhibition (Salmonella typhi): 24
Activity [2]: Non-toxic

CC(=O)Nc1nc(Cc2nnc(SCSc3nnc(Cc4csc(NC(C)=O)n4)n3NC(=O)c3cccc([N+](=O)[O-])c3)n2NC(=O)c2cccc([N+](=O)[O-])c2)cs1
MIC [1]: < 6.25 µg/mL
inhibition zone (Staphylococcus aureus): 27 mm
inhibition zone (Escherichia coli): 26 mm
inhibition zone (Pseudomonas aeruginosa): 32 mm
Inhibition (Salmonella typhi): 26
Activity [2]: Non-toxic

O=C(O)CCNc1nc(Cc2nnc(SCC(=O)NNC(=O)CCl)n2NC(=O)c2ccc(Cl)cc2)cs1
MIC [1]: < 6.25 µg/mL
Activity [2]: Non-toxic

O=C(O)CCNc1nc(Cc2nnc(SCSc3nnc(Cc4csc(NCCC(=O)O)n4)n3NC(=O)c3cccc([N+](=O)[O-])c3)n2NC(=O)c2cccc([N+](=O)[O-])c2)cs1
MIC [1]: < 6.25 µg/mL
inhibition zone (Staphylococcus aureus): 25 mm
inhibition zone (Escherichia coli): 21 mm
inhibition zone (Pseudomonas aeruginosa): 26 mm
Inhibition (Salmonella typhi): 18
Activity [2]: Non-toxic

Nn1c(S)nnc1CSc1nnc(Cc2csc(NC(=O)CCl)n2)n1NC(=O)c1ccc(Cl)cc1
MIC [1]: < 6.25 µg/mL
inhibition zone (Staphylococcus aureus): 27 mm
inhibition zone (Escherichia coli): 22 mm
inhibition zone (Pseudomonas aeruginosa): 20 mm
Inhibition (Salmonella typhi): 20
Activity [2]: Non-toxic

NNC(=O)CSc1nnc(Cc2csc(NCCC(=O)O)n2)n1NC(=O)c1cccc([N+](=O)[O-])c1
MIC [1]: < 6.25 µg/mL
inhibition zone (Staphylococcus aureus): 24 mm
inhibition zone (Escherichia coli): 16 mm
inhibition zone (Pseudomonas aeruginosa): 28 mm
Inhibition (Salmonella typhi): 21
Activity [2]: Non-toxic

CC(=O)NNC(=O)CSc1nnc(Cc2csc(NCCC(=O)O)n2)n1NC(=O)c1ccc(Cl)cc1
MIC [1]: < 6.25 µg/mL
inhibition zone (Staphylococcus aureus): 20 mm
inhibition zone (Escherichia coli): 26 mm
inhibition zone (Pseudomonas aeruginosa): 21 mm
Inhibition (Salmonella typhi): 18
Activity [2]: Non-toxic

CC(=O)Nc1nc(Cc2nnc(SCC#N)n2NC(=O)c2cccc([N+](=O)[O-])c2)cs1
MIC [1]: < 6.25 µg/mL
inhibition zone (Staphylococcus aureus): 22 mm
inhibition zone (Escherichia coli): 20 mm
inhibition zone (Pseudomonas aeruginosa): 26 mm
Inhibition (Salmonella typhi): 21
Activity [2]: Non-toxic

O=C(CSc1nnc(Cc2csc(NC(=O)c3ccccc3)n2)n1NC(=O)c1ccc(Cl)cc1)NNC(=O)c1ccccc1
MIC [1]: < 6.25 µg/mL
inhibition zone (Staphylococcus aureus): 19 mm
inhibition zone (Escherichia coli): 18 mm
inhibition zone (Pseudomonas aeruginosa): 24 mm
Inhibition (Salmonella typhi): 18
Activity [2]: Non-toxic

O=C(CCl)Nc1nc(Cc2nnc(SCSc3nnc(Cc4csc(NC(=O)CCl)n4)n3NC(=O)c3ccc(Cl)cc3)n2NC(=O)c2ccc(Cl)cc2)cs1
MIC [1]: < 6.25 µg/mL
inhibition zone (Staphylococcus aureus): 23 mm
inhibition zone (Escherichia coli): 29 mm
inhibition zone (Pseudomonas aeruginosa): 28 mm
Inhibition (Salmonella typhi): 18
Activity [2]: Non-toxic

O=C(CCl)NNC(=O)CSc1nnc(Cc2csc(NC(=O)c3ccccc3)n2)n1NC(=O)c1cccc([N+](=O)[O-])c1
MIC [1]: < 6.25 µg/mL
inhibition zone (Staphylococcus aureus): 14 mm
inhibition zone (Escherichia coli): 18 mm
inhibition zone (Pseudomonas aeruginosa): 11 mm
Inhibition (Salmonella typhi): 12
Activity [2]: Non-toxic

CC(=O)NNC(=O)CSc1nnc(Cc2csc(NC(C)=O)n2)n1NC(=O)c1ccc(Cl)cc1
MIC [1]: < 6.25 µg/mL
inhibition zone (Staphylococcus aureus): 27 mm
inhibition zone (Escherichia coli): 20 mm
inhibition zone (Pseudomonas aeruginosa): 19 mm
Inhibition (Salmonella typhi): 23
Activity [2]: Non-toxic

COC(=O)CSc1nnc(Cc2csc(NCCC(=O)O)n2)n1NC(=O)c1ccc(Cl)cc1
MIC [1]: < 6.25 µg/mL
inhibition zone (Staphylococcus aureus): 26 mm
inhibition zone (Escherichia coli): 22 mm
inhibition zone (Pseudomonas aeruginosa): 24 mm
Inhibition (Salmonella typhi): 18
Activity [2]: Non-toxic

O=C(O)CCNc1nc(Cc2nnc(SCC(=O)NNC(=O)c3ccccc3)n2NC(=O)c2ccc(Cl)cc2)cs1
MIC [1]: < 6.25 µg/mL
inhibition zone (Staphylococcus aureus): 18 mm
inhibition zone (Escherichia coli): 19 mm
inhibition zone (Pseudomonas aeruginosa): 25 mm
Inhibition (Salmonella typhi): 23
Activity [2]: Non-toxic

Nn1c(S)nnc1CSc1nnc(Cc2csc(NCCC(=O)O)n2)n1NC(=O)c1ccc(Cl)cc1
MIC [1]: < 6.25 µg/mL
inhibition zone (Staphylococcus aureus): 21 mm
inhibition zone (Escherichia coli): 19 mm
inhibition zone (Pseudomonas aeruginosa): 24 mm
Inhibition (Salmonella typhi): 23
Activity [2]: Non-toxic

Nn1c(S)nnc1CSc1nnc(Cc2csc(NC(=O)CCl)n2)n1NC(=O)c1cccc([N+](=O)[O-])c1
MIC [1]: < 6.25 µg/mL
inhibition zone (Staphylococcus aureus): 20 mm
inhibition zone (Escherichia coli): 18 mm
inhibition zone (Pseudomonas aeruginosa): 26 mm
Inhibition (Salmonella typhi): 21
Activity [2]: Non-toxic

CC(=O)Nc1nc(Cc2nnc(SCc3nnc(S)n3N)n2NC(=O)c2cccc([N+](=O)[O-])c2)cs1
MIC [1]: < 6.25 µg/mL
inhibition zone (Staphylococcus aureus): 18 mm
inhibition zone (Escherichia coli): 21 mm
inhibition zone (Pseudomonas aeruginosa): 13 mm
Inhibition (Salmonella typhi): 18
Activity [2]: Non-toxic

CC(=O)Nc1nc(Cc2nnc(SCSc3nnc(Cc4csc(NC(C)=O)n4)n3NC(=O)c3ccc(Cl)cc3)n2NC(=O)c2ccc(Cl)cc2)cs1
MIC [1]: < 6.25 µg/mL
inhibition zone (Staphylococcus aureus): 24 mm
inhibition zone (Escherichia coli): 24 mm
inhibition zone (Pseudomonas aeruginosa): 21 mm
Inhibition (Salmonella typhi): 17
Activity [2]: Non-toxic

CC(=O)NNC(=O)CSc1nnc(Cc2csc(NC(C)=O)n2)n1NC(=O)c1cccc([N+](=O)[O-])c1
MIC [1]: < 6.25 µg/mL
inhibition zone (Staphylococcus aureus): 33 mm
inhibition zone (Escherichia coli): 30 mm
inhibition zone (Pseudomonas aeruginosa): 34 mm
Inhibition (Salmonella typhi): 29
Activity [2]: Non-toxic

O=C(CCl)NNC(=O)CSc1nnc(Cc2csc(NC(=O)CCl)n2)n1NC(=O)c1ccc(Cl)cc1
MIC [1]: < 6.25 µg/mL
inhibition zone (Staphylococcus aureus): 24 mm
inhibition zone (Escherichia coli): 18 mm
Activity [2]: Non-toxic

COC(=O)CSc1nnc(Cc2csc(NCCC(=O)O)n2)n1NC(=O)c1cccc([N+](=O)[O-])c1
MIC [1]: < 6.25 µg/mL
inhibition zone (Staphylococcus aureus): 22 mm
inhibition zone (Pseudomonas aeruginosa): 22 mm
Inhibition (Salmonella typhi): 20
Activity [2]: Non-toxic

CO[C@H]1/C=C/O[C@@]2(C)Oc3c(C)c(O)c4c(O)c(c(/C=N/N5CCN(C)CC5)c(O)c4c3C2=O)NC(=O)/C(C)=C\C=C\[C@H](C)[C@H](O)[C@@H](C)[C@@H](O)[C@@H](C)[C@H](OC(C)=O)[C@@H]1C [RIFAMPIN]
MIC [1]: 0.015 µg/mL (≈ 0.0182 µM)

— ChEMBL document CHEMBL1148007, “Synthesis of new S-derivatives of clubbed triazolyl thiazole as anti-Mycobacterium tuberculosis agents” (Bioorg Med Chem, 2007)
